Bioassay records deposited in PubChem BioAssay by several laboratories.
rCAG RNA binder: r(CAG) repeat RNA binding. TO-PRO-1 dye displacement fluorescence. inhibition, % at 3 µM. actives 1.3% (n = 370,000);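 active = inhibition above the plate cutoff, the mean of all test compounds on that plate plus 3 SD, cut at about 35% in these data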;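 note: 0% = DMSO alone and 100% = 100 µM mitoxantrone as full dye displacement; higher means more dye released from RNA so lower well fluorescence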
ATG4B inhibitor: ATG4B (human) cysteine protease inhibition | Q9Y4P1 | ATG4B cleavage of LC3-PLA2, NBD-HPC fluorescence, 1 h | inhibition, % at 8.33 µM | actives 0.51% (n = 340,000); in the data active = inhibition above about 40%
LEDGF integ inh: blocks HIV-1 LEDGF/p75-dependent DNA integration | actives 0.64% (n = 370,000) | TR-FRET IN-LEDGF/p75 DNA integration, Eu/Cy5 | inhibition, % at 3.7 µM;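 active = inhibition above the screen-wide mean plus 3 SD, cut at about 13% in these data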;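 note: signal is the Cy5 over europium emission ratio at 671 and 618 nm; 0% = plate median of compound wells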
CSN deneddyl inh: CSN deneddylation inhibition | Purified CSN, SCF-Nedd8-OG deneddylation, fluorescence polarization | inhibition, % at 12.5 µM | actives 0.38% (n = 360,000) | AID 651999;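 active = pattern-corrected inhibition above about 35%, with an unprinted fluorescence ratio check between 0.5 and 1.5, limit read from the data, passing the limit was not always enough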;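 note: 0% = enzyme with substrate and 100% = substrate without enzyme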
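Assay system: Purified human Csn5 enzyme expressed in HEK293T cells | Amount: Enzyme 0.24 nM | Measured by: Fluorescence polarization readout | Medium: Tris/NaCl/DTT buffer, pH 7.5 | Compound dosing: One concentration, 12.5 µM, 0.25% DMSO | Times: 90 min incubation of compound, enzyme and substrate at room temperature | Control set: no-enzyme wells high, enzyme-with-substrate wells low | Read-out: % inhibition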
UHRF1 MBD2 ctr: blocks human UHRF1 binding to methylated DNA; actives 0.75% (n = 370,000); Q96T88; inhibition, % at 4.4 µM; AID 687016; UHRF1 binding to methylated oligo, TR-FRET; in the data active = inhibition above about 21%;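 note: UHRF1 SRA domain binding a hemimethylated CpG hairpin DNA probe; 0% = median of test compound wells and 100% = reference inhibitor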
MBD2 DNA inh: MBD2-methylated oligo binding inhibition; AID 686964; actives 0.31% (n = 370,000); inhibition, % at 4.4 µM; TR-FRET, MBD2 binding to methylated oligonucleotide; in the data active = inhibition above about 13%
Target sequence (Q9UBB5 whole entry, looked up): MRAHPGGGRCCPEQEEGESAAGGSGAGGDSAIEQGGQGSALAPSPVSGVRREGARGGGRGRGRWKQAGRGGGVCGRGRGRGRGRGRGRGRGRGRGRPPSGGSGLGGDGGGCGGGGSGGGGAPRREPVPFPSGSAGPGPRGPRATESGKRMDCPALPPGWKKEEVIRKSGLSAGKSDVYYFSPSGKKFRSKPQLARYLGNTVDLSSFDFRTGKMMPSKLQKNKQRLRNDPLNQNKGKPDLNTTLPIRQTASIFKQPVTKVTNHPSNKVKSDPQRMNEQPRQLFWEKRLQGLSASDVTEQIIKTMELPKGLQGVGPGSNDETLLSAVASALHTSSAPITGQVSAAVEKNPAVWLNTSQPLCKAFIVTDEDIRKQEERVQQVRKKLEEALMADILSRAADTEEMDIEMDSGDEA
ATG4B conf: confirmation of human ATG4B inhibitors. shares compounds with ATG4B inhibitor. ATG4B protease fluorescent substrate cleavage assay. inhibition, % at 8.33 µM. actives 92% (n = 320); in the data active = inhibition above about 39%
PLA2 ctr: counter-screen for ATG4B inhibitors: human phospholipase A2; shares compounds with ATG4B inhibitor; purified PLA2, NBD-C6-HPC fluorescence, 45 min; inhibition, % at 8.33 µM; actives 66% (n = 1,600); AID 588402; in the data active = inhibition above about 50%
Target sequence (P04054 whole entry, looked up): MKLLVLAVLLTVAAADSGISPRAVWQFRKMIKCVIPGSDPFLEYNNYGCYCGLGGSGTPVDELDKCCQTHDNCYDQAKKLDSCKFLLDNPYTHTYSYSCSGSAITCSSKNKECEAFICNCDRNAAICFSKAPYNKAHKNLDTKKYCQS
rCAG bind conf: r(CAG) RNA repeat binding, confirmation; shares compounds with rCAG RNA binder; TO-PRO-1 dye displacement fluorescence; AID 652065; inhibition, % at 3 µM; actives 70% (n = 4,300);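 active = inhibition above a per-plate cutoff, the mean inhibition of sample wells plus 3 SD, cut at about 35% in these data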;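 note: loss of TO-PRO-1 fluorescence as compound displaces dye from 1x1 AA loop RNA; 0% = DMSO only wells and 100% = 100 µM mitoxantrone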
DNA CAG counter: counter-screen for rCAG RNA binders: DNA CAG dye complex inhibitors; shares compounds with rCAG RNA binder; d(CAG) DNA oligo TO-PRO-1 dye displacement, fluorescence; inhibition, % at 3 µM; actives 94% (n = 4,300); AID 652068;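 active = inhibition above its plate's cutoff, the mean test-well inhibition plus 3 SD, cut at about 4.8% in these data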;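 note: 0% = DNA dye mix with DMSO and 100% = 100 µM mitoxantrone; hits displace the dye from DNA and so lower well fluorescence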
DNA CAG DR: DNA CAG dye complex inhibition, dose response counter-screen. shares compounds with rCAG RNA binder. DNA CAG/GTC duplex TO-PRO-1 dye displacement fluorescence. IC50, µM. actives 20% (n = 250). AID 686960; in the data active = IC50 below about 10 µM
Numbers without * were called inactive; i = inactive; . = no result shown. Most compounds without a hit are left out; they make up all but 3.1% or so of the library.

SMILES	rCAG RNA binder	ATG4B inhibitor	LEDGF integ inh	CSN deneddyl inh	UHRF1 MBD2 ctr	MBD2 DNA inh	PLA2 ctr	rCAG bind conf	DNA CAG counter	others
N=C1/C(=C\c2ccc(OC(=O)c3ccccc3Cl)cc2)C(=O)N=C2SC(N3CCOCC3)=NN12	37*	58*	-1	8	-1	5	52*	63*	27*
O=C(N/N=C/c1ccc(-c2ccc(Cl)c(C(=O)O)c2)o1)c1cc2c(ccc3ccccc32)o1	52*	42*	-3	26	-3	-3	63*	86*	61*
COc1cccc(C2C3=C(N=c4s/c(=C\c5ccc(OCC(=O)O)cc5)c(=O)n42)c2ccccc2CC3)c1 (stereo unspecified)	.	28	.	.	.	.	.	.	.
Cc1cc(/C=N/n2c(COc3ccccc3)nc3ccccc3c2=O)c(O)c([N+](=O)[O-])c1	66*	60*	-2	-10	-5	-7	35	63*	27*	ATG4B conf=53*
COc1ccccc1CNC(=O)NC1CCN(CC(=O)Nc2ccc3c(c2)OCCO3)CC1	1	.	7	.	-2	-6	.	.	.
O=C(O)CC/C(=C\c1ccc(Cl)c([N+](=O)[O-])c1)c1nc2ccccc2s1	39*	49*	6	-4	0	1	37	41*	10*	ATG4B conf=64*
COc1ccc(CN(Cc2ccc(C(=O)O)cc2)C(=S)Nc2ccccc2C)cc1OC	2	-5	2	-3	2	-3	.	.	.
O=c1cc(-c2ccc(O)c(-c3c(O)cc(O)c4c(=O)cc(-c5ccc(O)cc5)oc34)c2)oc2cc(O)cc(O)c12	92*	82*	0	-1	-1	2	76*	79*	53*
O=C(O)c1cc(NN=C2c3ccccc3-c3ccccc32)ccc1Cl	93*	45*	1	6	1	-5	39	81*	50*	ATG4B conf=62*
COc1ccc(C(=O)/C=C/c2cccc(OCc3ccccc3)c2)cc1CSCC(=O)O	60*	49*	1	29	1	1	61*	83*	44*
O=C(O)c1[nH]c2ccccc2c1C(c1cc(Cl)cc([N+](=O)[O-])c1O)c1c(C(=O)O)[nH]c2ccccc12	92*	58*	14*	-6	0	-4	40	73*	37*	ATG4B conf=30
Cc1cccc(/C=C/c2onc(C)c2S(=O)(=O)N2CCC(C(=O)N3CCC(C)CC3)CC2)c1	3	25	1	-3	1	1	.	.	.
CC(C)[C@H](Nc1ccc(C(F)(F)F)cc1[N+](=O)[O-])C(=O)O	4	-9	-1	-5	-2	-2	.	.	.
COc1ccc(Br)cc1/C=C(\C(=O)O)c1ccc(S(=O)(=O)N2CCCC2)s1	52*	67*	-5	0	2	-4	76*	47*	14*
Cc1ccc(-c2cc(-c3nnc(SCC(=O)N4CCOCC4)n3N)[nH]n2)cc1	1	.	3	.	-2	1	.	.	.
Cc1ccc(NC(=S)NNC(=O)CSc2nc3ccccc3c(=O)n2-c2ccc(C)cc2)cc1	45*	88*	2	-8	-2	2	93*	45*	20*
Cc1ccc(S(=O)(=O)N2CCOCC2)cc1NC(=O)CSc1ccc(Cl)cc1	-2	-7	-1	6	-1	0	.	.	.
Cc1c(C(=O)O)cccc1-c1ccc(/C=N/Nc2ccc(Br)cc2)o1	50*	48*	1	11	0	2	25	64*	21*
C[C@H](CCCCC1(C)OCCO1)CCC(=O)N(c1ccccc1)c1ccccc1	1	.	-1	.	1	0	.	.	.
CC(=O)N1CCc2cc(Br)c(S(=O)(=O)NCc3ccc(Cl)cc3)cc21	2	.	-3	.	-2	2	.	.	.
COC(=O)[C@]12C[C@H](CC(=O)NCCCN3CCCC3=O)C(=O)N(Cc3ccc(Cl)cc3Cl)C1=C[C@H](C(C)(C)C)O[C@@H]2C	1	.	-3	.	-1	-1	.	.	.
CCCCCC[n+]1ccccc1/C=C/c1ccc(N(C)C)cc1	-20	.	0	100	-7	-28	.	.	.
CCC[C@H]1[C@@H](O)CC[C@@]23CCCN2C(=O)CCC[C@@H]13	.	.	4	.	0	0	.	.	.
O=C(Oc1coc(CSc2ncccn2)cc1=O)c1ccc([N+](=O)[O-])cc1	.	.	-2	.	-2	-8	.	.	.
COc1cc(NS(=O)(=O)c2ccc(Nc3nc(-c4cccc([N+](=O)[O-])c4)cs3)cc2)nc(OC)n1	95*	45*	3	3	0	5	43	90*	64*	ATG4B conf=78*
SMILES	rCAG RNA binder	ATG4B inhibitor	LEDGF integ inh	CSN deneddyl inh	UHRF1 MBD2 ctr	MBD2 DNA inh	PLA2 ctr	rCAG bind conf	DNA CAG counter	others
COc1ccc(CCNC(=O)Nc2ccc3c(c2)[C@@]2(CC(=O)N(CC(C)C)C2c2ccccc2)C(=O)N3C)cc1OC (stereo partly specified)	6	.	-3	.	-1	4	.	.	.
Cc1nc2c(C(=O)NCc3ccccc3Cl)c[nH]n2c(=O)c1Cl	81*	49*	10	-2	5	0	46	58*	21*	ATG4B conf=62*
C#CCN1CC(N(C)CCOC(=O)c2cc3ccccc3[nH]2)CS1(=O)=O (stereo unspecified)	1	.	-2	.	2	4	.	.	.
C=CC[C@]1(c2ccccc2)C(=O)N2C[C@H]3CON(C)[C@H]3C[C@H]2c2ccccc21	2	.	7	.	1	0	.	.	.
CCOC(=O)[C@]12CCCCC/C=C\1N(Cc1ccc(OC)cc1)C(=O)[C@H]2CC(=O)NCCCOC	-2	.	2	.	0	-2	.	.	.
Cc1cc(-c2n[nH]c(=S)n2/N=C/c2ccc(Br)s2)n[nH]1	14	-10	-2	4	-2	3	.	.	.
O=C(Nc1ccccc1Cl)C1C2CCC3C(CCC21)C3(Cl)Cl (stereo unspecified)	-1	0	-3	0	-1	-4	.	.	.
CCCCCCC/C=C(\C)[C@@H](O)[C@@H](C)C(=O)N1CCC[C@@H]1C(=O)O	.	.	7	.	18	6	.	.	.
CC(C)S(=O)(=O)C1=NSC2=NC(=O)/C(=C\c3ccc(-c4ccccc4)o3)C(=N)N21	38*	59*	0	11	-1	7	56*	87*	66*
C[C@H]1COc2cccc(N3CCCC3)c2S(=O)(=O)N1C	2	.	-5	.	1	-1	.	.	.
